CHOP UPR activ – activators of apoptotic CHOP UPR arm, primary screen, cell-based, CHO-CHOP luciferase reporter, luminescence, uHTS | UPR activation; percent of tunicamycin response over DMSO baseline | activation, % at 10 µM | 330,000 compounds, 0.34% hits | AID 449763, 2010;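 active means at 10 µM dose, activation of 40% or more, normalized to positive control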;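 further: 100% = tunicamycin at 10 µg/mL and 0% = DMSO alone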
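Test system: CHO CHOP reporter cells. Input: 500 CHO-CHOP cells per well. Medium: F12 with 10% FBS. Technique: luciferase luminescence. Measure: percent activation relative to tunicamycin control. Dosing: 10 µM compound, 0.5% DMSO. Timing: 16-18 h cell attachment, then 6 h compound exposure, 37 °C.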
Lmaj promast – Leishmania major promastigote growth inhibition, primary screen. Leishmania major promastigotes, resazurin fluorescence viability. inhibition, % at 10 µM. 200,000 compounds, 9% hits; in the data active means inhibition above about 50%;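 further: promastigotes grown with compound for 44 hours at 28 °C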
CHOP inhibitor – inhibitors of CHOP promoter induction, primary screen, cell-based, unfolded protein response, luciferase reporter; inhibition, % at 10 µM; CHO-K1 CHOP-promoter luciferase, tunicamycin-induced, 15-18 h; 220,000 compounds, 3.8% hits;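 active means compounds that reduced the stress-induced luciferase reporter signal by more than about 70% of percent inhibition, limit read from the data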;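 further: 0% = tunicamycin plus vehicle and 100% = wells without tunicamycin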
Dynein transport – inhibitors of GR-EGFP nuclear translocation, primary screen, dynein cargo transport inhibitor project, imaging, high-content, 3617.4 mouse cells; 220,000 compounds, 0.47% hits; z-score, hits read low; AID 1381, 2008; test concentration mostly 20 µM; stimulated with dexamethasone, 1 µM; hits give low values;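 active means plate z-score of nuclear minus cytoplasmic receptor signal below a set negative limit, without overly bright fluorescence or cell loss, cut at about -3.5 in these data, passing the limit was not always enough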;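 further: z-score of nuclear minus cytoplasmic ring GR-EGFP intensity difference per well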
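medium = tetracycline-free induction medium containing charcoal-stripped FBS | also added = 1.0 µM final dexamethasone stimulus | schedule = 48 h induction, 1 h compound, 30 min dex at 37 °C | technique = fixed, Hoechst-stained cells imaged at 10x for EGFP | measure = GR-EGFP nuclear translocation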
T cruzi repl – inhibitors of intracellular T. cruzi growth, primary screen, luminescence, NIH3T3 host cells. inhibition, % (test concentration not listed). T. cruzi beta-gal in NIH3T3, 90 h. 300,000 compounds, 1.4% hits;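 active means mean inhibition across valid replicates above about 55%, limit read from the data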;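 further: signal also drops with host cell toxicity which is not excluded here; 0% = plate median of DMSO wells and 100% = zero luminescence signal; higher percent means less beta-gal luminescence so fewer parasites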
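Incubation – ≥90 h infection period, 3 h prior cell attachment · System – NIH/3T3 fibroblasts plus reporter T. cruzi · Doses – compound pinned at 50 nL/well, DMSO · Read-out basis – percent inhibition of parasite-derived β-gal signal · Signal – luminescent β-galactosidase signal after 60 min lysis · Also added – 5000 T. cruzi trypomastigotes/well · Medium – Low-serum DMEM with 2% FBS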
XBP1 UPR activ – activators of adaptive XBP1 UPR arm, primary screen, cell-based, CHO-XBP1 luciferase reporter, luminescence, uHTS. IRE1-XBP1 UPR activation; percent of tunicamycin response, DMSO as zero. activation, % at 20 µM. 330,000 compounds, 0.33% hits;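 active means versus positive control, 20 µM dose yields 30% or more activation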;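 further: 100% = tunicamycin at 10 µg/mL and 0% = DMSO only wells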
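Material: CHO cell line with stable XBP1 luciferase reporter; schedule: 16-18 h cell attachment at 37 °C, then 6 h compound exposure; signal: glow luminescence from Steady-Glo reagent; medium: serum-containing F12 medium, 10% FBS; benchmarks: tunicamycin 10 µg/mL and vehicle-only wells; read-out: percent activation relative to tunicamycin reference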
* = called active by the depositor; . = no result shown. Shown is part of a subset that was picked to be rich in hits.

SMILES	CHOP UPR activ	Lmaj promast	CHOP inhibitor	Dynein transport	T cruzi repl	XBP1 UPR activ
C=CC[C@H](CC(=O)NCCO)C(=O)N[C@H](COC(=O)[C@@H](CC=C)Cc1ccc(F)cc1)C(C)(C)C	-0.6	.	.	.	.	1.6
COc1cccc(CN(C)CC2CCCN(CCc3ccccc3C)C2)c1 (configuration not stated)	1.1	.	.	.	54.5*	-5.1
Cc1ccc2c(c1)N(C(=O)CCC(=O)NCc1cccc(F)c1)CCO2	1.1	.	.	.	5.4	-1.5
CC(=O)Nc1ccc(NC(=O)Cc2sc(-c3cccnc3)nc2-c2ccc(C)cc2)cc1	-1.2	-4.2	-1.9	-0.71	69.5*	-3.3
Cc1ccc(Sc2ncccc2C(=O)O)cc1C	-0.5	59.0*	23.4	-0.0862	-19.0	0.0
COc1c(F)c(F)c(C(=O)Nc2ccc(NC(=O)c3ccco3)cc2)c(F)c1F	-2.1	63.7*	80.1*	-0.0613	-10.2	-2.5
O=C(CN1CCN(c2ccc(O)cc2)CC1)Nc1ccc2c(c1)OCCCO2	-0.8	.	.	.	.	-0.7
Cc1c(C(C)(C)C)c(C=S)n2ccccc12	1.6	62.7*	20.1	-0.581	35.4	-3.1
C=CCN(CC=C)CCCOc1ccc(Br)cc1Cl	5.7	51.2*	0.1	-0.884	25.4	0.2
Cc1cc(N2CCN(S(=O)(=O)c3ccc(Cl)c(Cl)c3)CC2)c2ccccc2n1	-0.1	74.4*	30.1	0.62	.	2.3
CCCNc1nc(Nc2ccc(C)cc2)nc(N2CCCC2)n1	0.6	89.0*	70.2*	0.499	20.0	1.2
O=C(Cn1c(=O)oc2cc(S(=O)(=O)N3CCc4ccccc43)ccc21)N1CCCCC1	2.1	97.5*	21.7	-0.639	16.7	-7.4
O=S(=O)(Nc1nc2ccccc2[nH]1)c1ccccc1	1.7	15.3	7.3	0.282	9.0	0.6
C=CCn1c(=N)n(CC(=O)c2cccc([N+](=O)[O-])c2)c2ccccc21	-0.2	25.4	26.7	-0.244	12.2	-0.4
Cc1ccc(NC(=O)c2cc(-c3ccccc3)nn2-c2ccccc2)cc1	-1.9	16.5	32.2	-0.719	12.6	-2.5
O=C(Nc1cccc(NC(=O)c2cccs2)c1)c1ccco1	0.4	71.8*	38.3	-0.542	6.1	0.8
FC(F)(F)c1ccccc1NC(=S)Nn1cnnc1	0.4	.	.	.	.	0.3
CSc1ccc(CN2CCN(C(C)C)C(CCO)C2)cc1 (configuration not stated)	0.4	3.4	19.0	-0.634	20.1	-1.3
CC(C)N(C(=O)CSc1nnc(-c2ccc3c(c2)OCO3)n1C)C(C)C	-1.7	5.0	19.4	-0.434	5.5	4.0
Cc1nn(-c2ccccc2)c2c1C(=O)N(Cc1ccccc1)C(=O)C(C)(C)C2	-1.4	83.6*	53.0	-0.115	26.0	-1.2
COc1ccc(CNC(=S)Nc2ccc(OC)cc2)cc1	1.5	51.9*	3.9	0.461	-10.1	-0.9
COc1ccc(C2/C(=C(/O)c3ccccc3)C(=O)C(=O)N2C)cc1OC (configuration not stated)	-1.8	.	.	.	-1.5	-3.1
Cc1nc2sccc2c(=O)n1N	2.4	-1.7	-6.9	0.593	0.7	-0.2
O=C(COC(=O)c1ccccc1C(F)(F)F)NC(=O)NCc1ccco1	0.5	.	.	.	.	1.9
COc1cc(OC)cc(-c2cc3nc(C)c(CCC(=O)NCc4ccccc4)c(C)n3n2)c1	-8.0	.	83.7*	2.12	31.7	-6.1
SMILES	CHOP UPR activ	Lmaj promast	CHOP inhibitor	Dynein transport	T cruzi repl	XBP1 UPR activ
O=C(NC1CCCCC1)C(c1ccc2ncccc2c1)N(Cc1ccccc1)C(=O)c1cccs1 (configuration not stated)	-0.3	36.6	16.4	2.4	9.1	1.0
COc1ccc(F)c(CN2CCC(n3nccc3NC(=O)C3CCOC3)CC2)c1 (configuration not stated)	-1.2	.	.	.	26.0	-6.0
O=C(C1CC1)N(Cc1ccco1)c1nc(-c2ccccc2)cs1	1.5	57.8*	68.1	1.88	4.7	1.3
COc1ccc(S(=O)(=O)N(C)C)cc1NC(=O)CCCSc1ccccc1	-0.5	.	.	.	16.8	1.8
COc1cccc(CNC(=O)CN(c2cc(C)cc(C)c2)S(=O)(=O)c2c(C)noc2C)c1	-0.3	65.2*	58.3	-0.646	7.9	-2.2
Cc1ccc(S(=O)(=O)NC(CC(C)C)C(=O)N2CCN(C/C=C/c3ccccc3)CC2)cc1 (configuration not stated)	-1.0	.	.	.	.	-1.2
COc1cc(C)c(N)cc1C(C)C	-0.5	-2.3	-13.8	-0.636	67.4*	3.3
COc1ccc(OCCOCCOc2ccc(C)cc2[N+](=O)[O-])cc1	0.8	1.7	10.3	-0.723	-3.0	0.5
C#CCSc1nc2[nH]ncc2c(=O)[nH]1	-0.9	52.6*	8.7	0.564	-23.9	-1.5
O=[N+]([O-])c1ccc(-c2nc3ccc([N+](=O)[O-])cc3[nH]2)cc1	2.9	31.7	49.9	-1.18	33.2	3.6
CC(C)(C)c1ccc(S(=O)(=O)N2CCC(N3CCCCC3)CC2)cc1	-0.1	.	.	.	-31.2	-3.9
COc1ccc2cc(C(=O)/C=C/c3cc(OC)c(O)c(OC)c3)ccc2c1	5.3	.	.	.	-44.8	11.6
COCCn1nnnc1C(c1ccc(C)cc1)N1CCN(Cc2ccc3c(c2)OCO3)CC1 (configuration not stated)	.	22.4	-2.7	-0.193	22.2	.
CCCCNCCOCCOc1ccc(Cl)cc1Br	0.0	99.6*	3.6	1.89	41.5	1.0
Cc1nccn1C(c1ccccc1)c1ccccc1	0.7	.	.	.	-5.1	-4.9
Clc1ccc(Cn2ncc3c(NCc4ccccc4)ncnc32)c(Cl)c1	0.0	-7.2	81.0*	-0.235	8.1	3.0
Cc1oc(-c2cccc(Cl)c2)nc1CN1CCC(C(=O)NCCCN2CCCC2=O)CC1	-1.0	-5.3	32.5	-0.349	-10.9	-0.7
S=C(Nc1cccc(Cl)c1)Nc1ccccc1Oc1ccccc1	-5.1	26.7	73.6*	1.35	17.2	-0.7
COc1ccc(-n2c(N)c(C(=O)NCc3ccco3)c3nc4ccccc4nc32)cc1	4.0	5.3	-10.0	0.564	-21.3	-1.0
O=C(Nc1cccc(Cl)c1)c1ccc(NCCCN2CCOCC2)c([N+](=O)[O-])c1	1.8	99.2*	26.1	0.537	24.0	-5.7
CS(=O)(=O)N1CCC(C(=O)N2CCN(C(c3ccccc3)c3ccccc3)CC2)CC1	-1.3	67.0*	-23.3	1.15	-2.0	-3.4
COc1ccc(C(=O)NCCc2cccc(Cl)c2)cc1OC1CCN(C(C)=O)CC1	0.9	.	.	.	0.3	-3.4

Assay outcomes: PubChem, several laboratories
